In the library only some 2.4% were active in any assay of this set; here they are far more common.
NPY Y1 blocker: NPY-Y1 (human) receptor antagonism. P25929. HEK293-CNG Y1 cells, membrane potential fluorescence; NPY at EC95, then isoproterenol. inhibition, % at 3.6 µM. actives 1% (n = 200,000);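 active = inhibition above the campaign mean inhibition of all tested compounds plus 3 SD, cut at about 20% in these data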;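 note: 0% = DMSO wells given NPY plus isoproterenol and 100% = isoproterenol alone without NPY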
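Material: HEK293 Y1/CNG channel cell line; also added: NPY (25 nM), isoproterenol (1 µM), Ro 20-1724 (25 µM); doses: one concentration, 3.6 µM, in 0.4% DMSO; schedule: compound incubation 1 h at room temperature, readout 45 min post-stimulation; technique: membrane potential fluorescence; measure: fluorescence ratio normalized to % inhibition between controls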
S1P4 ag: activates the human S1P4 receptor. O95977. S1P4-expressing cell line, agonist reporter assay. activation, % at 4.98 µM. actives 0.35% (n = 220,000). AID 1509; in the data active = activation above about 11%;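 note: 0% = DMSO vehicle and 100% = reference agonist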
NPY-Y1 PAM-ag: human NPY-Y1 potentiation or agonism, primary screen. P25929. NPY-Y1 expressing cells, potentiator/agonist activation. activation, % at 3.6 µM. actives 0.37% (n = 220,000). AID 1304; in the data active = activation above about 33%, passing the limit was not always enough;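 note: cells stimulated with NPY at EC10 then isoproterenol at EC100; 0% = low agonist plus stimulus and 100% = saturating agonist plus stimulus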
NPY Y2 blocker: antagonists of human neuropeptide Y receptor Y2. NPY-Y2 expressing cells, antagonist mode. inhibition, % at 2.7 µM. actives 0.99% (n = 140,000); in the data active = inhibition above about 17%;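 note: 0% = vehicle with agonist challenge and 100% = reference antagonist with challenge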
Target sequence (P49146 whole entry, looked up): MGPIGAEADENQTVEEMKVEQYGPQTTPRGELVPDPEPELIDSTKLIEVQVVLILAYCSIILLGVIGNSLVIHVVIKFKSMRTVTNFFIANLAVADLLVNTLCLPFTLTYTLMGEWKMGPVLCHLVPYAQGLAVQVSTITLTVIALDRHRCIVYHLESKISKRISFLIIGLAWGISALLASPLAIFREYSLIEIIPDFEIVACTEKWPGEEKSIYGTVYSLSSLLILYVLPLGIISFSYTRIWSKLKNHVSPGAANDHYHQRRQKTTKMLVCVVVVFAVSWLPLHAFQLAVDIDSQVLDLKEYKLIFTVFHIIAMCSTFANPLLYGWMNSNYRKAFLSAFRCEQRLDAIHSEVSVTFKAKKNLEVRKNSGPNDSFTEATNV
NPY-Y2 PAM-ag: human NPY-Y2 potentiation or agonism, primary screen; P49146; cells expressing NPY-Y2, potentiator/agonist read-out; activation, % at 3.6 µM; actives 0.45% (n = 220,000); AID 1359; in the data active = activation above about 27%;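 note: cells stimulated with NPY near EC25 plus isoproterenol at EC100; 0% = vehicle plus submaximal agonist and 100% = vehicle plus saturating agonist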
S1P4 antagonist: human S1P4 receptor antagonism; S1P4-expressing cells, antagonist mode, reporter read-out; actives 0.26% (n = 220,000); O95977; inhibition, % at 4.98 µM; in the data active = inhibition above about 29%;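 note: 0% = wells stimulated with agonist and 100% = vehicle wells without agonist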
The depositor's hits bear a star; nt = not tested or not shown.

SMILES	NPY Y1 blocker	S1P4 ag	NPY-Y1 PAM-ag	NPY Y2 blocker	NPY-Y2 PAM-ag	S1P4 antagonist
Cc1ccc(S(=O)(=O)N(Cc2ccc(Cl)cc2)c2ccccc2C(=O)NCc2ccco2)cc1	29.2*	-0.7	-109.5	32.2*	-11.6	-26.9
NC(Cc1c[nH]c2ccccc12)C(=O)NCc1ccco1 (centres undefined)	-7.4	-0.3	7.7	nt	-5.1	-11.4
c1ccc(Cn2nc(-c3ccccc3)nc2-c2ccccc2)cc1	18.9	-2.2	-0.5	6.7	-6.6	2.0
CCOC(=O)COc1ccc(S(=O)(=O)N2CCN(c3ccccc3)CC2)cc1	-7.6	1.9	9.1	0.1	4.2	-8.0
CN(CCc1cnn(C)c1)Cc1nc(CC2CC2)no1	-3.9	-1.1	10.0	nt	-6.5	0.9
CCn1c(SCC(=O)NCc2ccco2)nnc1-c1ccncc1	-0.5	1.2	3.8	nt	0.9	8.0
Cc1ccccc1OCC(O)CN1CCCCC1 (centres undefined)	-11.6	-0.4	88.6*	nt	64.2*	10.5
O=C(Nc1ccccc1)C1=C(c2ccccc2)S(=O)(=O)CCS1(=O)=O	-8.2	1.9	64.3*	nt	45.5*	32.3*
Cc1cnc(C(=O)N2CCc3c([nH]c4ccccc34)C2c2ccc(F)cc2)cn1 (centres undefined)	1.1	1.8	14.7	nt	-5.1	-14.3
CCOc1cc(C(=O)Nc2ccc(S(=O)(=O)NC3=NCCCCC3)cc2)cc(OCC)c1OCC	-0.2	-0.7	0.2	nt	1.8	0.2
CCCCNC(=O)c1onc(CSc2cccc(Cl)c2)c1C(=O)O	17.6	0.6	-14.8	12.4	-35.9	-11.2
NC(=S)N/N=C/c1ccccc1OCCSc1ccc(Cl)cc1	-1.5	-3.7	0.7	2.3	-3.8	13.6
C/C=C/C(=O)OCC(=O)Nc1ccc(C)c(S(=O)(=O)N(C)C)c1	-1.4	1.1	-6.8	nt	6.5	-18.5
COc1cc(NC(=O)COC(=O)Cc2ccc(-c3ccccc3)cc2)cc(OC)c1	2.6	-0.4	-5.1	1.8	-1.2	-0.1
CC(C)c1ccc(NC(=S)NN2CCOCC2)cc1	0.9	0.1	88.3*	0.6	88.6*	-11.0
CCOC(=O)c1nnn(-c2nonc2N)c1COc1cc(C)c(Cl)c(C)c1	21.7*	2.8	-34.6	17.0	-19.3	1.0
Cc1ccc(S(=O)(=O)NN2C(=O)/C(=C/c3cccn3C)SC2=S)cc1	28.1*	2.1	-41.7	9.4	-26.4	-15.5
CCCCCCCCC[n+]1cccc2c3ccccc3ccc21	55.5*	-3.9	-83.0	18.7*	-6.8	-8.0
Fc1ccc(Cn2cccc2C2=NC(c3ccccc3)CO2)cc1 (centres undefined)	5.7	0.0	-4.3	nt	11.1	-16.4
COc1ccc(C(O)c2coc3ccc(O)c(CN(C)C)c23)cc1 (centres undefined)	-21.4	-2.4	106.6*	3.2	100.4*	-25.3
Cc1ccc(C(=O)Nc2ccc(C(=O)N3CCCCC3C)cc2)cc1 (centres undefined)	-1.9	2.4	-0.1	nt	-1.3	8.9
Nc1nc(Nc2cccc3ccccc23)nc(C2CCCC2=O)n1 (centres undefined)	-1.8	1.3	18.7	-2.4	-1.4	-14.2
Cn1c(CNC(=O)OC(C)(C)C)n[nH]c1=S	0.3	1.3	-8.6	nt	-2.4	-19.2
CC(C)(C)NCC(O)COc1ccccc1C(=O)CCc1ccccc1 (centres undefined)	-15.8	-0.2	102.5*	10.0	101.7*	-0.9
Cc1ccc(NS(=O)(=O)c2ccc(OCC(=O)Nc3cccc([N+](=O)[O-])c3)c(C)c2)cc1	-15.8	0.0	43.6*	-5.0	28.4	-31.9
SMILES	NPY Y1 blocker	S1P4 ag	NPY-Y1 PAM-ag	NPY Y2 blocker	NPY-Y2 PAM-ag	S1P4 antagonist
O=C(/C=C/c1ccncc1)c1ccc(NC(=O)c2ccccc2F)cc1	-2.6	2.5	-31.5	1.4	18.1	37.4*
Cc1cccc2nc(-c3ccco3)c(Nc3ccccc3)n12	-7.5	-2.0	47.3*	nt	33.7*	-8.4
O=C(/C=C1\C(=O)Nc2ccccc21)/C=C1\C(=O)Nc2ccccc21	nt	-0.8	1.5	nt	-3.5	46.4*
OC(COc1ccccc1)CN1CCN(Cc2ccc3c(c2)OCO3)CC1 (centres undefined)	4.9	0.6	1.6	nt	0.1	-14.2
CN(C)CC(C)(C)CNS(=O)(=O)c1cccc2nsnc12	4.6	3.6	10.1	2.4	-5.0	-6.1
CCOc1ccc(C(=O)NC(C)(C)CC)cc1	3.7	1.2	9.8	nt	5.4	2.2
Cc1cccc(C)c1Nc1c(-c2ccsc2)nc2ncccn12	-7.4	0.6	45.9*	-2.5	58.9*	1.3
COC(=O)c1sc(NC(=O)c2ccc(Cn3cc(Cl)cn3)o2)c(C#N)c1C	-11.0	1.8	60.4*	-8.0	35.6*	-22.4
CCCCN(CCCC)CP(=O)(c1ccccc1)c1ccccc1	27.5*	1.2	9.4	26.3*	-8.0	7.1
Nc1ccn([C@@H]2O[C@H](CO)[C@@H](O)[C@@H]2O)c(=O)n1	2.5	11.5*	-0.5	0.7	-4.0	14.0
C/C=C(\C)C(=O)OC1c2c(ccc3ccc(=O)oc23)OC(C)(C)C1OC(C)=O (centres undefined)	3.9	0.5	-17.0	9.7	-1.9	1.8
N#CCC(=O)Nc1ccc(C(=O)OCC(=O)Nc2cccc(C(F)(F)F)c2)cc1	1.2	0.0	7.6	nt	7.7	-18.2
CCOC(=O)c1sc(NC(C)=O)nc1C	4.3	-3.1	4.0	0.8	-7.9	3.4
Cc1ccc(C#CC[N+]2(CC#Cc3ccc(C)cc3)CCCCC2)cc1	27.5*	0.6	-31.0	19.8*	-3.7	-13.0
Cc1cccc(NC(=S)N(CCN(C)C)Cc2cc3cccc(C)c3[nH]c2=O)c1	8.2	-1.1	-53.0	7.6	-12.4	-8.0
Cc1cc(NC(=O)c2ccc(Cl)cc2)c(C(C)C)cc1O	15.9	-0.5	-37.4	4.6	-9.6	47.0*
COc1cccc(OCCNc2cc(N3CCCCC3)ccc2[N+](=O)[O-])c1	6.0	1.6	-36.1	4.6	-2.7	-9.4
O=C(/C=C/c1ccc([N+](=O)[O-])cc1)NCc1cccnc1	-0.4	-1.1	29.1	-1.6	1.9	-9.0
CCCN(CCC)C(=O)CSc1nc2ccccc2c(=O)n1C1CCCC1	28.6*	1.2	-22.3	25.4*	9.3	2.6
CCOc1ccccc1C(=O)Nc1ccsc1C(=O)OC	21.4*	0.3	-27.6	19.7*	-22.9	-5.8
COc1ccc(C(=O)c2coc3ccc(O)c(CN4CCCCC4)c23)cc1	20.4*	-0.4	-87.3	25.0*	-34.2	2.5
CCCOc1ccc(C(CC(=O)O)NC(=O)c2sc3ccccc3c2Cl)cc1 (centres undefined)	7.1	0.1	-26.2	nt	-31.0	-6.5
Cc1ccccc1Nc1c(-c2ccc(N3CCOCC3)cc2)nc2ncccn12	-4.3	0.5	56.1*	nt	42.7*	6.7
Cc1nn(C)c(Cl)c1CN1CCN(CC(C)C)C(CCO)C1 (centres undefined)	-3.0	0.3	-7.7	nt	-18.9	0.3

Compound activity: PubChem BioAssay, The Scripps Research Institute Molecular Screening Center
